The text below walks through data of ChEMBL document CHEMBL5696442, “Discovery of type II inhibitors of TGFβ-activated kinase 1 (TAK1) and mitogen-activated protein kinase kinase kinase kinase 2 (MAP4K2)” (J Med Chem, 2015).

In test [1] the target is T1, Mitogen-activated protein kinase 14 (Homo sapiens, UniProt Q16539). Briefly: Inhibition of p38 alpha (unknown origin) by KiNativ Profiling analysis.
Test [2] has as its target T1, Mitogen-activated protein kinase 14. Briefly: Inhibition of p38 alpha in human Huh-7 cell lysate at 1 uM by KiNativ Profiling analysis relative to control. In kind it is subcellular.
The test system of another test is L929. Briefly: Inhibition of TNF alpha induced IKKalpha/beta phosphorylation level in mouse L929 cells at 100 nM preincubated for 30 mins followed by TNF alpha stimulation and measured after 5 mins by Western blot analysis. It is filed as functional, cell-based. The procedure, abridged:
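Mouse L929 cells were pretreated with compound at 100 nM for 30 min, then stimulated with TNFα for 5 min. Lysates were Western blotted for phospho-IKKα/β, with tubulin as loading control.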

Test [3] relates to BaF3. Briefly: Antiproliferative activity against parental mouse BaF3 cells assessed reduction in cell viability measured after 48 hrs by Celltiter-glo assay. It is filed as functional, cell-based. The conditions noted are these: BaF3, 48 h.
The target in test [4] is T2, Mitogen-activated protein kinase kinase kinase kinase 2 (Homo sapiens) (UniProt Q12851).
T2 sequence (whole entry): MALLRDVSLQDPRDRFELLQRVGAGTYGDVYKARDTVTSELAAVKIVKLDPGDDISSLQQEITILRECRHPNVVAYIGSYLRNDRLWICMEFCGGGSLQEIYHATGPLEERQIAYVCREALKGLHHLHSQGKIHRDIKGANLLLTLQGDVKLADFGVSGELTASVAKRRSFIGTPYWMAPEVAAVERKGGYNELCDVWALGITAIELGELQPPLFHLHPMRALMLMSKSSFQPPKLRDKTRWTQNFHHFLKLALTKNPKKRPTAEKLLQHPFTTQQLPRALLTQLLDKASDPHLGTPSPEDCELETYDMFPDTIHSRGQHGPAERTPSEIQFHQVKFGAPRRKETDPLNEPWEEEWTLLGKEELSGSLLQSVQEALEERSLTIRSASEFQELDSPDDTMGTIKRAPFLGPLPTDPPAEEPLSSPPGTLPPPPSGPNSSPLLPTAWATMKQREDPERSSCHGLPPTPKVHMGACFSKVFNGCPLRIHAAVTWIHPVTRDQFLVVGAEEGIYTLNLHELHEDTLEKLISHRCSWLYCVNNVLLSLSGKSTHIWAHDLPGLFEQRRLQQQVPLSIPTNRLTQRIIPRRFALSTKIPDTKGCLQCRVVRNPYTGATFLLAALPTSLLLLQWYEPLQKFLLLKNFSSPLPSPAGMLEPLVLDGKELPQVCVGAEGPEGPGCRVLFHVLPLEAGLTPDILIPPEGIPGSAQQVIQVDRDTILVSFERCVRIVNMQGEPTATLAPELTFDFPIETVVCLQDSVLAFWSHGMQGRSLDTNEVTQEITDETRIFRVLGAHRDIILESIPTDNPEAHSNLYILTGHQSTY
Briefly: Inhibition of MAP4K2 Lys1 labeling site in human A-375 cells at 0.5 uM by KiNativ Profiling analysis relative to control. It is filed as cell-based.

Test [5] has as its target T3, Mitogen-activated protein kinase kinase kinase 7 (Homo sapiens) (UniProt O43318).
T3 sequence (whole entry): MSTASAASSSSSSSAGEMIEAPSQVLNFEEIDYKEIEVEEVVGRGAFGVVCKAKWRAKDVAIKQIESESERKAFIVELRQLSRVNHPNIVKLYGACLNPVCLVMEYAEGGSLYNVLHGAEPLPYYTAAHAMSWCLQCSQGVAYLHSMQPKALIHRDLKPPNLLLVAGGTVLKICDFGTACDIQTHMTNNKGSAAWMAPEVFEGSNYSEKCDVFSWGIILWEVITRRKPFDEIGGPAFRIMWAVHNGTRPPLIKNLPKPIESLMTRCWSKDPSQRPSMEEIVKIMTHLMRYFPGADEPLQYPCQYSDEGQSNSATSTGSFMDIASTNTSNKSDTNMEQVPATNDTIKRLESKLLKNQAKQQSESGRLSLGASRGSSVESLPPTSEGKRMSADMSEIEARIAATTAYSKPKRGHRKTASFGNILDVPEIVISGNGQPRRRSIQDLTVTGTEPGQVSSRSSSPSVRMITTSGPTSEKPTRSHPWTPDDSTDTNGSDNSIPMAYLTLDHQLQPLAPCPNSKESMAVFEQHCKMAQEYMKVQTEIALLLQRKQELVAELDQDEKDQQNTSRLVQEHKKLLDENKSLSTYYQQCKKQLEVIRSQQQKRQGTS
Briefly: Inhibition of TAK1 Lys2 labeling site in human A-375 cells at 0.5 uM by KiNativ Profiling analysis relative to control. In kind it is cell-based.

The target in test [6] is T4, Mitogen-activated protein kinase kinase kinase kinase 2 (Homo sapiens, UniProt Q12851).
T4 sequence (Q12851 whole entry): T2 sequence (whole entry)
Briefly: Inhibition of MAP4K2 (unknown origin) Lys1 labeling site by KiNativ Profiling analysis.

Test [7] has as its target T5, Mitogen-activated protein kinase kinase kinase 7 (Homo sapiens, UniProt O43318).
T5 sequence (O43318 whole entry): T3 sequence (whole entry)
Briefly: Inhibition of TAK1 (unknown origin) Lys2 labeling site by KiNativ Profiling analysis.

The target of test [8] is T6, Tyrosine-protein kinase ABL1 (Homo sapiens, UniProt P00519). Briefly: Inhibition of ABL ACT labeling site in human Huh-7 cell lysate at 1 uM by KiNativ Profiling analysis relative to control. It is filed as subcellular.
The test system of test [9] is BaF3. Briefly: Antiproliferative activity against parental mouse BaF3 cells harbouring Bcr/Abl assessed reduction in cell viability measured after 48 hrs by Celltiter-glo assay. It is filed as functional, cell-based. To be noted: BaF3, 48 h. The procedure, abridged: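 Cells were grown with serial dilutions of compound for 48 h, and viability was read by CellTiter-Glo. IC50 was derived from the dose–response curve. Parental Ba/F3 cells were grown in the presence of interleukin 3. The BCR-ABL line is BCR-ABL-dependent Ba/F3.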

Test [10] concerns the target T7, Mitogen-activated protein kinase kinase kinase 20 (Homo sapiens, UniProt Q9NYL2). Briefly: Inhibition of ZAK (unknown origin) Lys1 labeling site by KiNativ Profiling analysis.
Target sequence in this assay (Q9NYL2 whole entry): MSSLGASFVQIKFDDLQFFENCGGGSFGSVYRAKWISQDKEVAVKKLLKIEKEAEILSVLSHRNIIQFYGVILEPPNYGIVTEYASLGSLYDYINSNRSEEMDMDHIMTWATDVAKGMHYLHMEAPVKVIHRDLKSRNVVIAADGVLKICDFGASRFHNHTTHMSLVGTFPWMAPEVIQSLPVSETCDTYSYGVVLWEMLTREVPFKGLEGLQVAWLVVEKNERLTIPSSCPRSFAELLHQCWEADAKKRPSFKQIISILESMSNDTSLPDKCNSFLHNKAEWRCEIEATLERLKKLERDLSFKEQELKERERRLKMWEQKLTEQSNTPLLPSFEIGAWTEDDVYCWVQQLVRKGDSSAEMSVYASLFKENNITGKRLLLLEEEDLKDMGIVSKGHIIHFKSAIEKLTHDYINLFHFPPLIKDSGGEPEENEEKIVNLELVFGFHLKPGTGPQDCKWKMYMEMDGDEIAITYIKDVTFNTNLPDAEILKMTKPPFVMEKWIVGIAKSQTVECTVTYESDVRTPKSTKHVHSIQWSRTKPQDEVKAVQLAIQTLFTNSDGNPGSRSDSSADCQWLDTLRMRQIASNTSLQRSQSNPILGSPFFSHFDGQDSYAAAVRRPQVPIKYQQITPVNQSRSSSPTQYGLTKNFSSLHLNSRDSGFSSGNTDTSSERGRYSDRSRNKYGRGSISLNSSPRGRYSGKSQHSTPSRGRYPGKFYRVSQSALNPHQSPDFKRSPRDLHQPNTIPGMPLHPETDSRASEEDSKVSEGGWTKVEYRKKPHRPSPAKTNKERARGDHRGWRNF
Test [11] has as its target T8, Tyrosine-protein kinase CSK (Homo sapiens, UniProt P41240). Briefly: Inhibition of CSK (unknown origin) ACT labeling site by KiNativ Profiling analysis.
Target sequence in this assay (P41240 whole entry): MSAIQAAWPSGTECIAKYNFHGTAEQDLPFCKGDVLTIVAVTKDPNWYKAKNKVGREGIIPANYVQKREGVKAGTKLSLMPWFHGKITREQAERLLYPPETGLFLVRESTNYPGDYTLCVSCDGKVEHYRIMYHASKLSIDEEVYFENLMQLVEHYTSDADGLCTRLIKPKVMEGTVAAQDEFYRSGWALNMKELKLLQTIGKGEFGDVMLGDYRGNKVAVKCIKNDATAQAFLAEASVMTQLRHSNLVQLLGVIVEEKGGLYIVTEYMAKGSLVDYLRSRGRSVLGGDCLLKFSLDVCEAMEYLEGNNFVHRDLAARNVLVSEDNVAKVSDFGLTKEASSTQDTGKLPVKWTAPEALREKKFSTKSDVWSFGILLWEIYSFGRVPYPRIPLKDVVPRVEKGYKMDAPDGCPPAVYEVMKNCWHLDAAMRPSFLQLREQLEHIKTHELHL
Test [12] deals with T6, Tyrosine-protein kinase ABL1. Briefly: Inhibition of ABL Lys1 labeling site in human Huh-7 cell lysate at 1 uM by KiNativ Profiling analysis relative to control. In kind it is subcellular.
Test [13] concerns the target T8, Tyrosine-protein kinase CSK. Briefly: Inhibition of CSK ACT labeling site in human Huh-7 cell lysate at 1 uM by KiNativ Profiling analysis relative to control. It is filed as subcellular.
Target sequence in this assay (P41240 2-450 limits assumed): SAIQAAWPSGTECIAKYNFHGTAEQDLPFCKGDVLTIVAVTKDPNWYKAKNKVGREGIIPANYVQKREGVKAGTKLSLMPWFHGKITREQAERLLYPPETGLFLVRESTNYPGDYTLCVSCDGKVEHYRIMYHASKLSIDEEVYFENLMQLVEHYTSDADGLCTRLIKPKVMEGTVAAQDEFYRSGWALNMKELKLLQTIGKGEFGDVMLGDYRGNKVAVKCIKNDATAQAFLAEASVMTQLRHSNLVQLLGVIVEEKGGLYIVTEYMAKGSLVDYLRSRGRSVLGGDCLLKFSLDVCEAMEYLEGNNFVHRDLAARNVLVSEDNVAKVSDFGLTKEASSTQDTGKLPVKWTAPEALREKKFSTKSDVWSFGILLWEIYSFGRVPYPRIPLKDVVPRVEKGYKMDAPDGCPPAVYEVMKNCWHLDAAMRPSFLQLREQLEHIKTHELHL
Test [14] concerns the target T7, Mitogen-activated protein kinase kinase kinase 20. Briefly: Inhibition of ZAK Lys1 labeling site in human Huh-7 cell lysate at 1 uM by KiNativ Profiling analysis relative to control. In kind it is subcellular.
Target sequence in this assay (Q9NYL2 2-800 limits assumed): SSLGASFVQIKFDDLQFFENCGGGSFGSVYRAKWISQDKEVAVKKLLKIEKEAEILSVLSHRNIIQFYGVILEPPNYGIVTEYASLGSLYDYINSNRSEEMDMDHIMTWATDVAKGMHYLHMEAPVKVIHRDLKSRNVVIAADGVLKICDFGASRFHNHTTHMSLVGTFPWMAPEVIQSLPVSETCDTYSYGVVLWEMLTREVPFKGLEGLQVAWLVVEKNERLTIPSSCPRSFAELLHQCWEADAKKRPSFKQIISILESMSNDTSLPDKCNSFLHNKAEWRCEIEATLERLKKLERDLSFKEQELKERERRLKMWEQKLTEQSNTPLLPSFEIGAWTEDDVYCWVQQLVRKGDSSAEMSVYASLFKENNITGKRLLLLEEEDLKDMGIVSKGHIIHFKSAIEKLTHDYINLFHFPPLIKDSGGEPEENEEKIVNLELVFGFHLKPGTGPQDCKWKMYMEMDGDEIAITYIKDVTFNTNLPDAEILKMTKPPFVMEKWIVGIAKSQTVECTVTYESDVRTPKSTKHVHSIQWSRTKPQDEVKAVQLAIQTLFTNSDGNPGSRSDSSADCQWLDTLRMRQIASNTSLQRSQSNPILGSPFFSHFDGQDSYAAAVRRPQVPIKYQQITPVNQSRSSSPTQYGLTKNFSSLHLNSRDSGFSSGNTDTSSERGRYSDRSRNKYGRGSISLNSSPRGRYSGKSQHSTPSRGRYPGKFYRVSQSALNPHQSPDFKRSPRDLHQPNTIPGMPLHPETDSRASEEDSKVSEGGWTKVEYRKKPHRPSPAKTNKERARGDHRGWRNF

Activity calls are given as the source filed them. No cut-off for these calls is given here.

T1 sequence (Q16539 whole entry): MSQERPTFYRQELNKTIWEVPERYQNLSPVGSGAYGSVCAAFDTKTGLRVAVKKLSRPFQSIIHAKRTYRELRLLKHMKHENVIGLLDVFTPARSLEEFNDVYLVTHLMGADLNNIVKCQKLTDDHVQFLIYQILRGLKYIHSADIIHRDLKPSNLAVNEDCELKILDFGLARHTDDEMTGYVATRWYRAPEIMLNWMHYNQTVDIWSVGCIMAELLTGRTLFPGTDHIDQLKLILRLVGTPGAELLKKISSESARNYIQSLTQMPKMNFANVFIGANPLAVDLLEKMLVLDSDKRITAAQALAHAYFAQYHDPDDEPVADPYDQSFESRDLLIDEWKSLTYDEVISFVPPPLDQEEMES
T6 sequence (P00519 whole entry): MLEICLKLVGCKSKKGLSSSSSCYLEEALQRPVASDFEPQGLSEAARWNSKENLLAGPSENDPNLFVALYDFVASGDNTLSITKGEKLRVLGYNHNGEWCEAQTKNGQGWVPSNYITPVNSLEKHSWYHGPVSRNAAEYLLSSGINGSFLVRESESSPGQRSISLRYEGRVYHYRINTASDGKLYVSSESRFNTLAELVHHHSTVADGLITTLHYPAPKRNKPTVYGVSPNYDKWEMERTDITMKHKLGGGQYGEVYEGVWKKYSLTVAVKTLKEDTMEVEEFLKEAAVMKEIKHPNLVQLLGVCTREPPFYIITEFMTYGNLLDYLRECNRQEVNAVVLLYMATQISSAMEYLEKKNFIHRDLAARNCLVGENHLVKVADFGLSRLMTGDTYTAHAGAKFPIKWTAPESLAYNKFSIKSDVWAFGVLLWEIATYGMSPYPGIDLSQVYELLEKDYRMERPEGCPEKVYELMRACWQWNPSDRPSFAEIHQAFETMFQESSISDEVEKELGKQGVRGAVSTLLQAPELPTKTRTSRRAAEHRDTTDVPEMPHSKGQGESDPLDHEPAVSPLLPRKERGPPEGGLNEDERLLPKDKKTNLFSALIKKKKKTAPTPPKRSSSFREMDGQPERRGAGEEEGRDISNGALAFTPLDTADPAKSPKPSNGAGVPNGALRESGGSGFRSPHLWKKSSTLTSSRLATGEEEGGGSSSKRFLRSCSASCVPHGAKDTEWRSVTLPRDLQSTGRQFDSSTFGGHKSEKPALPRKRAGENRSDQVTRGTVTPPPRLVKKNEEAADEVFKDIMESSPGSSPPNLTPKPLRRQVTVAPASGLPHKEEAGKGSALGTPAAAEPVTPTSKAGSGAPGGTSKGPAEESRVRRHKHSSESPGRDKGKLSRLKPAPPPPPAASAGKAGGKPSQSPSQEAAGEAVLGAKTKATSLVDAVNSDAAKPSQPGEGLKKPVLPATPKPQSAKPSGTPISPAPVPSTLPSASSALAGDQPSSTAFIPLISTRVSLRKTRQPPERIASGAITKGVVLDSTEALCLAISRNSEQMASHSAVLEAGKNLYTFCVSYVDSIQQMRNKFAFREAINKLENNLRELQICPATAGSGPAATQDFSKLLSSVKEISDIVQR

The molecule `CCN1CCN(Cc2ccc(C(=O)Nc3ccc(C)c(Oc4ccnc5[nH]ccc45)c3)cc2C(F)(F)F)CC1` showed an IC50 in test [1] of 19.5 nM. Further, the inhibition in [2] is 88.4%. Besides, the inhibition result in the test on L929 is “inactive”.

With `CCN1CCN(Cc2ccc(NC(=O)c3cccc(Oc4ccnc5[nH]ccc45)c3)cc2C(F)(F)F)CC1`, the IC50 worked out at 7440 nM in the test on BaF3 [3]; 23.8 nM in test [6]; 119 nM in [7]; 35.9 nM in [1]; 10 nM with BaF3 [9]. The inhibition in [4] is over 80%; in test [5], 75.6%; in [8], over 96%; in [2], 85.8%.

Consider `COc1c(/C=C/c2cc(C(=O)Nc3cccc(C(C)(C)C#N)c3)ccc2C)cnc2[nH]ccc12`, for which the IC50 with BaF3 [3] was 3300 nM; in test [10], 103 nM; in test [11], 25.1 nM; in the test with BaF3 [9], 10 nM. The inhibition in test [12] was 71.5%; in test [8] it was 62.2%; in [13] it was 75.7%; in test [14], 95.8%.

Turning to `CCN1CCN(Cc2ccc(NC(=O)c3cccc(/C=C/c4cnc5[nH]ccc5c4OC)c3)cc2C(F)(F)F)CC1`, the IC50 with BaF3 [3] was determined as 7100 nM; in test [10], 396 nM; in the test on BaF3 [9] it was 10 nM. Besides, the inhibition was 82% in test [12], 89.6% in [8] and 75.3% in [14].

As to `CCN1CCN(Cc2ccc(NC(=O)c3ccc(C)c(OCc4cnc5[nH]ccc5c4OC)c3)cc2C(F)(F)F)CC1`, the IC50 turned out to be 8280 nM in the test with BaF3 [3]; 49.4 nM in [6]; 150 nM in test [7]; 659 nM in [1]; 59 nM in [11]; 39 nM with BaF3 [9]. The inhibition in [4] is 89.4%; in test [5] it was 59.6%; in test [12], over 80%; in test [8], 96%; in test [13], 84%; in test [2], 97.3%.

As for `COc1c(/C=C/c2cc(C(=O)Nc3ccc(OC4CCN(C)CC4)c(C(F)(F)F)c3)ccc2C)cnc2[nH]ccc12`, the values for the IC50 (in the test with BaF3 [3]; in test [1]; in the test on BaF3 [9]) were 7570 nM, 63.6 nM and 10 nM, respectively. In addition, the values for the inhibition in [12], in test [8] and in [2] were over 85%, 94.5% and 90.5%, respectively.

With `CNC(=O)c1ccc(C)c(-n2c(C)cc(OCc3ccc(F)cc3F)c(Br)c2=O)c1`, in the test with L929, the inhibition entry is “inactive”.

For the molecule `COc1c(CCc2cc(C(=O)Nc3cc(-n4cnc(C)c4)cc(C(F)(F)F)c3)ccc2C)cnc2[nH]ccc12`, the IC50 turned out to be 4920 nM in the test on BaF3 [3], 98.2 nM in test [10], 5.27 nM in [1] and 10 nM in the test with BaF3 [9]. For the same molecule, the inhibition in test [12] is 80.4%; in test [8], 92.2%; in test [2], 98.8%; in [14] it was 95.6%.

With `CCN1CCN(c2ccc(NC(=O)c3ccc(C)c(CCc4cnc5[nH]ccc5c4OC)c3)cc2C(F)(F)F)CC1`, the IC50 is 9740 nM in the test with BaF3 [3] and 181 nM in the test on BaF3 [9]. Besides, the inhibition in test [12] came to 75.2%; in test [8], 80.7%.

Turning to `CCN1CCN(Cc2ccc(NC(=O)c3ccc(OC)c(Oc4ncnc5[nH]ccc45)c3)cc2C(F)(F)F)CC1`, the IC50 was determined as 296 nM in test [6] and 292 nM in test [7].

`CCN1CCN(Cc2ccc(NC(=O)c3cccc(CCc4cnc5[nH]ccc5c4OC)c3)cc2C(F)(F)F)CC1`: the IC50 with BaF3 [3] was over 10000 nM; in test [10], 301 nM; with BaF3 [9], 387 nM. Further, the inhibition was 83% in [12], 66.4% in test [8] and 78% in test [14].

`C[S+]([O-])c1ccc(-c2nc(-c3ccc(F)cc3)c(-c3ccncc3)[nH]2)cc1` (stereo not given): the inhibition entry in the test on L929 is “inactive”.

Consider `COc1c(/C=C/c2cc(C(=O)Nc3ccc(CN4CCC(N(C)C)C4)c(C(F)(F)F)c3)ccc2C)cnc2[nH]ccc12` (stereo not given), for which the IC50 was determined as 5470 nM in the test with BaF3 [3], 140 nM in test [1], 25 nM in test [11] and 10 nM in the test with BaF3 [9]. In addition, the inhibition stood at 47.5% in test [12], 66.6% in test [8], 75.6% in test [13] and 85% in test [2].

As for `CCN1CCN(Cc2ccc(NC(=O)c3ccc(C)c(/C=C/c4cnc5[nH]ccc5c4OC)c3)cc2)CC1`, the IC50 in the test on BaF3 [3] is 7710 nM; with BaF3 [9], 10 nM. Also, the inhibition was over 80% in test [12] and 96.3% in [8].

For `Cc1cn(-c2cc(NC(=O)c3ccc(C)c(Oc4ccnc5[nH]ccc45)c3)cc(C(F)(F)F)c2)cn1`, the inhibition in test [4] is 72%; in test [5], -1.5%. Besides, the results for the IC50 in test [6] and in test [7] were 30.1 nM and 4490 nM, respectively. Also, the inhibition entry in the test on L929 was “inactive”.

With `CCN1CCN(Cc2ccc(NC(=O)c3ccc(C)c(Oc4ccnc(C(=O)NC)c4)c3)cc2C(F)(F)F)CC1`, the IC50 in test [10] amounted to 447 nM; in test [1] it was 69.6 nM. Moreover, the inhibition in [2] was 93.1%; in test [14] it was 82.7%.

Regarding `CCN1CCN(Cc2ccc(C(=O)Nc3cccc(CCc4cnc5[nH]ccc5c4OC)c3)cc2C(F)(F)F)CC1`, the IC50 with BaF3 [3] was over 10000 nM; in [10] it was 179 nM; in [1] it was 555 nM; in the test with BaF3 [9], 16 nM. Moreover, the inhibition in test [12] was over 80%; in test [8] it was 90.3%; in test [2] it was 95.9%; in [14], 78.4%.

`Cc1ccc(C(=O)Nc2cc(N3CCN(C)CC3)cc(C(F)(F)F)c2)cc1Oc1ncnc2[nH]ccc12`: the inhibition stood at 73.6% in test [4] and 29.3% in test [5]. For the same molecule, the IC50 was 177 nM in [6] and 465 nM in test [7].

For `CCN1CCN(Cc2ccc(NC(=O)c3ccc(C)c(Oc4ccnc(NC)n4)c3)cc2C(F)(F)F)CC1`, the IC50 in the test with BaF3 [3] is over 10000 nM; in [6], 26.5 nM; in [7], 165 nM; in test [10] it was 546 nM; in test [1], 45.8 nM; in the test with BaF3 [9], 85 nM. In addition, the inhibition is over 85% in test [4]; 77.7% in test [5]; 74.6% in test [8]; 95.4% in [2]; 89.6% in test [14].
